Test results from article PMC4716096 (Kidney Research and Clinical Practice, 2012).

Experiments:
[1] = n-octanol versus water; cited from earlier work
[2] = transplant recipient group with a high BMI; cited from earlier work
[3] = Pharmacokinetic profile of tacrolimus; format: in vivo, human; details: dose-adjusted whole-blood concentrations; P=0.024 and 0.031
Summary of the method: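 Stable Korean kidney recipients (n=18; ≥20 y, ≥6 months post-transplant, creatinine <2.0 mg/dL) on steroid/mycophenolate/tacrolimus, trough-targeted 5–10 ng/mL. Fasting; whole blood drawn pre-morning dose (C0) and at 1–4 h post-dose; mass spectrometry. AUC0–4 by linear trapezoidal rule; values dose-adjusted. Lean/fat mass by bioelectrical impedance; groups split at median, compared by Mann-Whitney U (P<0.05).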

C0 and C4 in the high-fat group compared with the low-fat group [3]: significantly elevated
SMILES: C=CC[C@@H]1/C=C(\C)C[C@H](C)C[C@H](OC)[C@H]2O[C@@](O)(C(=O)C(=O)N3CCCC[C@H]3C(=O)O[C@H](/C(C)=C/[C@@H]3CC[C@@H](O)[C@H](OC)C3)[C@H](C)[C@@H](O)CC1=O)[C@H](C)C[C@@H]2OC [tacrolimus]
partition coefficient of tacrolimus in n-octanol relative to water [1]: 1000 fold | tacrolimus levels [2]: higher than 15 ng/mL
